Measured values reported in ChEMBL document CHEMBL1667754, “Synthesis and biological activity of pyrazolothienotetrahydroisoquinoline and [1,2,4]triazolo[3,4-a]thienotetrahydroisoquinoline derivatives” (2011).

Experiments:
Escherichia coli = experiment: Antibacterial activity against Escherichia coli at 50 uL/well by well diffusion assay; assay type: functional
Summary of the method: (§1)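 Bauer-type diffusion assay. Test compounds were at 2% in DMSO. The read-out was the diameter (mm) of the inhibition zone, with chloramphenicol as the reference agent.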

Micrococcus luteus = experiment: Antibacterial activity against Micrococcus luteus at 50 uL/well by well diffusion assay; assay type: functional; summary of the method: as §1
Trichophyton rubrum = experiment: Antifungal activity against Trichophyton rubrum at 50 uL/well by well diffusion assay; assay type: functional
Summary of the method: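 Agar discs (10 mm) carrying spores and hyphae were shaken in sterile distilled water. 1 mL of the spore suspension was plated and mixed with 15 mL molten SDA, then left to set. Compounds were at 2% in DMSO, applied per Bauer's diffusion method. The read-out was the inhibition zone (mm).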

Aspergillus niger = experiment: Antifungal activity against Aspergillus niger at 2% by disc diffusion assay
Fusarium oxysporum = experiment: Antifungal activity against Fusarium oxysporum at 2% by disc diffusion assay
Aspergillus flavus = experiment: Antifungal activity against Aspergillus flavus at 2% by disc diffusion assay
Geotrichum candidum = experiment: Antifungal activity against Geotrichum candidum at 2% by disc diffusion assay
Candida albicans = experiment: Antifungal activity against Candida albicans at 200 ug/disc by disc diffusion assay
[1] = test system: Scopulariopsis brevicaulis; experiment: Antifungal activity against Scopulariopsis brevicaulis at 2% by disc diffusion assay
Bacillus cereus = experiment: Antibacterial activity against Bacillus cereus at 200 ug/disc by disc diffusion assay
Serratia marcescens = experiment: Antibacterial activity against Serratia marcescens at 200 ug/disc by disc diffusion assay
Staphylococcus aureus = experiment: Antibacterial activity against Staphylococcus aureus at 200 ug/disc by disc diffusion assay
Pseudomonas aeruginosa = experiment: Antibacterial activity against Pseudomonas aeruginosa at 200 ug/disc by disc diffusion assay

| Structure (SMILES) | diameter of the inhibition zone (DIZ) (Escherichia coli) [mm] | diameter of the inhibition zone (DIZ) (Micrococcus luteus) [mm] | diameter of the inhibition zone (DIZ) (Trichophyton rubrum) [mm] | diameter of the inhibition zone (DIZ) (Aspergillus niger) [mm] | diameter of the inhibition zone (DIZ) (Fusarium oxysporum) [mm] | diameter of the inhibition zone (DIZ) (Aspergillus flavus) [mm] | diameter of the inhibition zone (DIZ) (Geotrichum candidum) [mm] | diameter of the inhibition zone (DIZ) (Candida albicans) [mm] | diameter of the inhibition zone (DIZ) [1] [mm] | diameter of the inhibition zone (DIZ) (Bacillus cereus) [mm] | diameter of the inhibition zone (DIZ) (Serratia marcescens) [mm] | diameter of the inhibition zone (DIZ) (Staphylococcus aureus) [mm] | diameter of the inhibition zone (DIZ) (Pseudomonas aeruginosa) [mm] |
| --- | --- | --- | --- | --- | --- | --- | --- | --- | --- | --- | --- | --- | --- |
| Cc1cc(C)n(-c2nc(SCC(N)=O)c(C#N)c3c2CCCC3)n1 | 0 | 0 | 0 | 8 | 0 | 0 | 0 | 0 | 0 | 0 | 0 | 10 | 0 |
| N#Cc1c2c(c3nncn3c1SCC(=O)c1ccccc1)CCCC2 | 10 | 14 | 0 | 16 | 11 | 20 | 8 | 11 | 10 | 14 | 0 | 0 | 0 |
| N#Cc1c2c(c(NN)[nH]c1=S)CCCC2 | 14 | 14 | 17 | 12 | 13 | 10 | 0 | 12 | 0 | 20 | 0 | 11 | 0 |
| NC(=O)c1sc2c(c1N)c1c(c3nncn32)CCCC1 | 0 | 0 | 0 | 0 | 0 | 0 | 0 | 0 | 0 | 10 | 0 | 8 | 0 |
